Reference: ChEMBL document CHEMBL3414521, “Discovery of the 2-phenyl-4,5,6,7-Tetrahydro-1H-indole as a novel anti-hepatitis C virus targeting scaffold” (Eur J Med Chem, 2015)
The source made the active and inactive calls. No cut-off for these calls is given here.

Experiments:
[1] = Cytotoxicity against human Huh7.5 cells after 48 hrs by MTS assay; assay type: cell-based; details: huh-7, 48 h
In short: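 Parental Huh7.5 cells grown in DMEM with 10% FCS without G418, 37 °C, 5% CO2; treated at 6–8 doses for 48 h. Viability by MTS bioreduction to formazan; CC50 as concentration halving MTS conversion relative to DMSO controls, mean ± SD of three independent experiments.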

Hepatitis C virus [2] = experiment: Antiviral activity against HCV genotype 1b infected in HuH7/Rep-Feo1b cells at 50 uM by firefly luciferase reporter gene assay; assay type: functional, Hepacivirus hominis; details: Huh-7
In short: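 Replicon reporter cells (gt 1b in Huh7/Rep-Feo1b, firefly luciferase; gt 2a in Huh7.5-FGR-JC1-Rluc2A, Renilla luciferase) kept in DMEM with 10% FCS and 0.5 mg/mL G418, 37 °C, 5% CO2. About 1×10^4 cells per well were treated at 50 μM for 48 h in 1.0% DMSO. Luciferase signal was read relative to DMSO-treated cells as % inhibition.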

Hepatitis C virus [3] = experiment: Antiviral activity against HCV genotype 1b infected in HuH7/Rep-Feo1b cells by firefly luciferase reporter gene assay; assay type: functional, cell-based, Hepacivirus hominis; details: Huh-7
In short: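 Huh7 cells carrying autonomously replicating gt 1b replicon with firefly luciferase reporter; ~1×10^4 cells/well treated 48 h, 1.0% DMSO final. Primary screen at 50 μM; actives titrated over 8–12 quarter-log dilutions. Luciferase signal relative to DMSO-treated controls; EC50 from dose-response curves, mean ± SD of three independent experiments.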

[4] = Selectivity index, ratio of CC50 for human Huh7.5 cells to EC50 for HCV genotype 1b infected in HuH7/Rep-Feo1b cells; design: species or system Huh-7
Hepatitis C virus [5] = experiment: Antiviral activity against HCV genotype 2a infected in HuH7.5-FGR-JC1_Rluc2A cells at 50 uM by […] luciferase reporter gene assay; assay type: functional, Hepacivirus hominis
Hepatitis C virus [6] = experiment: Antiviral activity against HCV genotype 2a infected in HuH7.5-FGR-JC1_Rluc2A cells by […]; assay type: functional, Hepacivirus hominis
[7] = Selectivity index, ratio of CC50 for human Huh7.5 cells to EC50 for HCV genotype 2a infected in HuH7.5-FGR-JC1_Rluc2A cells; design: species or system Huh-7
Hepatitis C virus [8] = experiment: Antiviral activity against HCV genotype 1b infected in human MH14 cells assessed as inhibition of replication after 48 hrs by RT-PCR analysis; assay type: functional; details: Hepacivirus hominis
In short: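 Stable gt 1b subgenomic replicon cells (MH-14), reporter-free, exposed to compound; total RNA isolated by spin-column kit, quantified spectrophotometrically, and HCV RNA measured by quantitative RT-PCR.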

Hepacivirus hominis = experiment: Inhibition of recombinant HCV hexa histidine-tagged NS5B Cdelta21 RNA dependent RNA polymerase expressed in Escherichia coli at 50 uM after 60 mins by liquid scintillation counting analysis
[9] = system: Hepatitis C virus (isolate Con1); experiment: Inhibition of HCV Con1 genotype 1b C-terminal His-tagged NS3 helicase lacking N-terminal protease using fluorescent DNA as substrate at 500 uM
In short: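 Molecular beacon unwinding assay: 12.5 nM NS3h, 5 nM fluorescent DNA substrate, 1 mM ATP, 25 mM MOPS pH 6.5, 1.25 mM MgCl2, 5% DMSO, 5 µg/ml BSA, 0.01% Tween20, 0.05 mM DTT; compounds up to 500 μM.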

[10] = Inhibition of HCV Con1 genotype 1b C-terminal His-tagged NS3 helicase lacking N-terminal protease using ATP/RNA as substrate after 15 mins by malachite green-based assy; design: species or system Hepatitis C virus (isolate Con1)
In short: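 NS3h (con1 gt 1b, C-terminal His-tag, protease-deleted) at 4 nM with 1 μM polyU RNA (nucleotide), 25 mM MOPS pH 6.5, 1.25 mM MgCl2, 1 mM ATP, 33 µg/ml BSA, 0.07% Tween 20, 0.3 mM DTT, 10% DMSO; started with ATP, 15 min, 37 °C. Phosphate by malachite green, A630. Two-fold series 0.5 mM–0.78 µM, duplicate; variable-slope fit, mean ± SD.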

[11] = system: Internal ribosome entry site (IRES); experiment: Effect on HCV IRES-mediated translation infected in human Huh 7.5 cells by dual-glo luciferase assay; assay type: cell-based; details: Hepacivirus hominis
[12] = biological target: T1, Prostaglandin G/H synthase 2 (Homo sapiens, UniProt P35354); experiment: Effect on cyclooxygenase-2 (unknown origin)-mediated HCV replication in human MH14 cells transfected with pCOX-2-Fluc by luciferase reporter gene assay; assay type: ADME, cell-based
T1 sequence (P35354 whole entry): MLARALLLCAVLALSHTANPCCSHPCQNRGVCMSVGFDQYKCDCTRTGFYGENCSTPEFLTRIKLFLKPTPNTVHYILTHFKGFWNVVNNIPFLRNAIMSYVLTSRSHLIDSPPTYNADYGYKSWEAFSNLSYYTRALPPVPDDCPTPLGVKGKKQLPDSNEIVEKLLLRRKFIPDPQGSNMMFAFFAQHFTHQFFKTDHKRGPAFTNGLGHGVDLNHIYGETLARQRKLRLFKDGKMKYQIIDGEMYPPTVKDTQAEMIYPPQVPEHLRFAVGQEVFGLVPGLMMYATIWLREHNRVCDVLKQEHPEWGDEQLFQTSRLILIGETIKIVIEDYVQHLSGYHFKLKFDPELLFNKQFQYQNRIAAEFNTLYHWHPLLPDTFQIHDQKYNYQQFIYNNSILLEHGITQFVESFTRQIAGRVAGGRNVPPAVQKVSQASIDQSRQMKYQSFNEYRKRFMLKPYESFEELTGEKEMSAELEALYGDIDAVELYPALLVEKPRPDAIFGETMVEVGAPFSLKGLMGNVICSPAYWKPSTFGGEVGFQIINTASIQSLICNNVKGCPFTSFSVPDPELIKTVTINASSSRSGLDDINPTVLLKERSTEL
In short: (§1)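 MH-14 replicon cells transfected with 300 ng of the reporter plasmid (pCOX-2-FLuc, pHO-1-Luc, pISRE-Luc or p3xARE-Luc); 16 h later treated with compound at 5, 10 and 25 μM or DMSO for 48 h. Firefly luciferase read, normalized to Renilla luciferase for transfection efficiency.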

Heme oxygenase 1 = biological target: T2, Heme oxygenase 1 (Homo sapiens, UniProt P09601); experiment: Effect on heme oxygenase-1 (unknown origin)-mediated HCV replication in human MH14 cells transfected with pHO-1-Luc by luciferase reporter gene assay; assay type: ADME, cell-based; in short: as §1
T2 sequence (P09601 whole entry): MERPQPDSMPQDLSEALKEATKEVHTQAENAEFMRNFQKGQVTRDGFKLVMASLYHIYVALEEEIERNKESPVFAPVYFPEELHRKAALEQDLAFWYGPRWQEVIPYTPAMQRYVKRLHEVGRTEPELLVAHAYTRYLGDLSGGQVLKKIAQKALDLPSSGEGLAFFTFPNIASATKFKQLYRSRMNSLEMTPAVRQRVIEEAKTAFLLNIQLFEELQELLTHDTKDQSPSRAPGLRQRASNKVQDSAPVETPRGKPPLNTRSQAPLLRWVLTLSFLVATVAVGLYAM

[13] = Effect on interferon-stimulated response element (unknown origin)-mediated HCV replication in human MH14 cells transfected with pISRE-Luc by luciferase reporter gene assay; assay type: ADME, cell-based; in short: as §1
[14] = Effect on anti-oxidant response element (unknown origin)-mediated HCV replication in human MH14 cells transfected with p3xARE-Luc by luciferase reporter gene assay; assay type: ADME, cell-based; in short: as §1

Row | SMILES | CC50 [1] [µM] | inhibition at 50 µM (Hepatitis C virus [2]) [%] | EC50 (Hepatitis C virus [3]) [µM] | Ratio CC50/EC50 [4] | inhibition at 50 µM (Hepatitis C virus [5]) [%] | EC50 (Hepatitis C virus [6]) [µM] | Ratio CC50/EC50 [7] | inhibition (Hepatitis C virus [8]) | inhibition (Hepacivirus hominis) | inhibition [9] | IC50 [10] [µM] | inhibition [11] | inhibition (INH) [12] | inhibition (INH) (Heme oxygenase 1) | inhibition (INH) [13] | inhibition (INH) [14]
1 | c1ccc(Cn2c(-c3ccccc3)cc3c2CCCC3)cc1 | 80.8 | 95 | 7.9 | 10 | 99 | 2.6 | 32 | Dose-dependent effect | inactive | inactive | > 1000 | inactive | Not Active | Not Active | Not Active | Not Active
2 | Fc1ccc(-n2c(-c3ccccc3)cc3c2CCCC3)cc1 | > 200 | 71 | 29.2 | >7 | 66 | 12.3 | >16 |  | inactive | inactive | > 1000 |  |  |  |  | 
3 | O=[N+]([O-])c1ccc(-c2cc3c(n2Cc2ccccc2)CCCC3)cc1 | > 200 | 75 | 15 | 13 | 98 | 7.3 | 27 |  | inactive | inactive | > 1000 |  |  |  |  | 
4 | COc1ccc(-c2cc3c(n2Cc2ccccc2)CCCC3)cc1 | 137 | 99 | 11.8 | 12 | 96 | 4.9 | 28 |  | inactive | inactive | > 1000 |  |  |  |  | 
5 | Nc1ccc(-c2cc3c(n2Cc2ccccc2)CCCC3)cc1 | 110 | 66 | 12.4 | 9 | 88 | 8.7 | 13 |  | inactive | inactive | 417 |  |  |  |  | 
